The record followed here is ChEMBL document CHEMBL2385018, “Microwave assisted synthesis, cholinesterase enzymes inhibitory activities and molecular docking studies of new pyridopyrimidine derivatives” (Bioorg Med Chem, 2013).

Molecules are shown by their SMILES.

For assay [1], the target named is Cholinesterase (Equus caballus) (UniProt P81908). Nature of the assay: Selectivity ratio of Galanthamine IC50 to compound IC50 for equine BChE.
The nature of assay [2]: Selectivity ratio of IC50 for electric eel AChE to IC50 for equine serum BuChE.
The nature of assay [3]: Selectivity ratio of IC50 for equine serum BuChE to IC50 for electric eel AChE.
Another assay addresses Cholinesterase (Equus caballus, UniProt P81908). Nature of the assay: Inhibition of equine serum BuChE using S-butyrylthiocholine chloride as substrate incubated for 15 mins prior to substrate addition measured after 30 mins by Ellman's method. In outline:
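Modified Ellman method in 0.1 M sodium phosphate buffer, pH 8. Samples were dissolved in DMSO (1 mg/mL stock; 1% DMSO final). Equine serum BChE was preincubated with sample for 15 min at 25 °C. DTNB (10 mM stock) and S-butyrylthiocholine chloride were then added, and absorbance was read at 412 nm after 30 min. Triplicate, blank-corrected, % inhibition versus control.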

For the next assay, the target named is Acetylcholinesterase (Electrophorus electricus, UniProt O42275). Nature of the assay: Inhibition of electric eel AChE using […] as substrate incubated for 15 mins prior to substrate addition measured after 30 mins by Ellman's method.
Acetylcholinesterase, sequence (O42275 whole entry): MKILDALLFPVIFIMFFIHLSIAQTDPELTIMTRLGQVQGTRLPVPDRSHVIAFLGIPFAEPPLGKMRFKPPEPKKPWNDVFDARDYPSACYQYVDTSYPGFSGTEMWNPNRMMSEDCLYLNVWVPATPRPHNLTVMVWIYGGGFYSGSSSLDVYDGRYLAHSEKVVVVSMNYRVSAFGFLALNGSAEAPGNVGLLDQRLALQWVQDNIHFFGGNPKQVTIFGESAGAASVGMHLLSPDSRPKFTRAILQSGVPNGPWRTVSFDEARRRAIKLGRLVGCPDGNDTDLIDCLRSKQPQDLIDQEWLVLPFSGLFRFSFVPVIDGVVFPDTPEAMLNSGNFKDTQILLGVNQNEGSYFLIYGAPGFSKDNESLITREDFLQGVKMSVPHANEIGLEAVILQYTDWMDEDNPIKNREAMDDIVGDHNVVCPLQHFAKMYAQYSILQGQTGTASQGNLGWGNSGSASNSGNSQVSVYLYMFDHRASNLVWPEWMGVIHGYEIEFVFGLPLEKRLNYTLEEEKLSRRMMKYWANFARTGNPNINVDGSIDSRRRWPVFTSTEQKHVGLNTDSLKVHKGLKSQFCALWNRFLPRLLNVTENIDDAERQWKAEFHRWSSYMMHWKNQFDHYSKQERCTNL

Cholinesterase (Equus caballus), sequence (P81908 whole entry): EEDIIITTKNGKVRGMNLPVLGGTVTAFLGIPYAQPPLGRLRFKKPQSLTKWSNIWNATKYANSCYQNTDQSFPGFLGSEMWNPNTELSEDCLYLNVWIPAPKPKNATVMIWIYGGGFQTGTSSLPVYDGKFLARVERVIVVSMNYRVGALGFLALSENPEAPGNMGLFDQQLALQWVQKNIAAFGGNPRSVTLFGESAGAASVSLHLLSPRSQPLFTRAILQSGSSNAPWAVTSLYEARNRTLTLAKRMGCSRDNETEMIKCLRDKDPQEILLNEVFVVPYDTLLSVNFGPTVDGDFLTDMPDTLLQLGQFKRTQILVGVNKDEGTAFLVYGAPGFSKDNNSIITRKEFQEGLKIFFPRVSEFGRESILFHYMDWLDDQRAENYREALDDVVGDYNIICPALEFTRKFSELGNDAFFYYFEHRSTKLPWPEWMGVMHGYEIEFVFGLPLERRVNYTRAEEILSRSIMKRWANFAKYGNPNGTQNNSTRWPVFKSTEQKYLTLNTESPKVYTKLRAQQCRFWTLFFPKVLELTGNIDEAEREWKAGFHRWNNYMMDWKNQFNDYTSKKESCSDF
Cholinesterase, sequence (P81908 whole entry): as above

In the case of `O=C1NC2=C(CNC/C2=C\c2ccc(F)cc2)C(c2ccc(F)cc2)N1` (stereo not given), the results for the Ratio IC50 in assay [1], in assay [2] and in assay [3] were 2, 2.34 and 0.43, respectively. Also, the IC50 is 18.9 µM against Cholinesterase and 44.2 µM against Acetylcholinesterase.

For `O=C1NC2=C(CNC/C2=C\c2ccc(Br)cc2)C(c2ccc(Br)cc2)N1` (stereo not given), the Ratio IC50 in assay [1] was found to be 2; in assay [2] it was 2.54; in assay [3] it was 0.39. In addition, the concentration for half-maximal inhibition (IC50) turned out to be 6.22 µM against Cholinesterase and 15.9 µM against Acetylcholinesterase.

As to `S=C1NC2=C(CNC/C2=C\c2ccccc2)C(c2ccccc2)N1` (stereo not given), the Ratio IC50 in assay [1] worked out at 2; in assay [2], 5.09; in assay [3], 0.2. The IC50 on Cholinesterase came out at 3.78 µM; against Acetylcholinesterase, 19.3 µM.

For `COc1ccccc1/C=C1\CNCC2=C1NC(=O)NC2c1ccccc1OC` (stereo not given), the figures for the Ratio IC50 in assay [1], in assay [2] and in assay [3] were 2, 3.75 and 0.27, respectively. In addition, the values for the IC50 against Cholinesterase and on Acetylcholinesterase were 10.7 µM and 40.2 µM, respectively.

On to `O=C1NC2=C(CNC/C2=C\c2ccc(Cl)cc2Cl)C(c2ccc(Cl)cc2Cl)N1` (stereo not given), for which the Ratio IC50 in assay [1] turned out to be 2; in assay [2], 1.26; in assay [3], 0.79. For the same molecule, the half-inhibitory concentration (IC50) is 23.5 µM at Cholinesterase and 29.9 µM against Acetylcholinesterase.

For `S=C1NC2=C(CNC/C2=C\c2ccc(Cl)cc2)C(c2ccc(Cl)cc2)N1` (stereo not given), the figures for the Ratio IC50 in assay [1], in assay [2] and in assay [3] were 2, 0.35 and 2.78, respectively. Further, the IC50 against Cholinesterase came out at 6.26 µM; against Acetylcholinesterase, 2.25 µM.

Take `O=C1NC2=C(CNC/C2=C\c2ccc(Cl)cc2)C(c2ccc(Cl)cc2)N1` (stereo not given): the Ratio IC50 in assay [1] was found to be 2; in assay [2], 2.2; in assay [3], 0.45. The half-inhibitory concentration (IC50) was 16.7 µM at Cholinesterase and 36.8 µM on Acetylcholinesterase.

Take `Cc1ccc(/C=C2\CNCC3=C2NC(=S)NC3c2ccc(C)cc2)cc1` (stereo not given): the Ratio IC50 was 2 in assay [1], 5.95 in assay [2] and 0.17 in assay [3]. Besides, the IC50 was found to be 6.27 µM on Cholinesterase and 37.5 µM against Acetylcholinesterase.

`Cc1ccccc1/C=C1\CNCC2=C1NC(=O)NC2c1ccccc1C` (stereo not given): the Ratio IC50 in assay [1] was 2; in assay [2], 7.74; in assay [3] it was 0.13. Also, the IC50 was found to be 5.22 µM against Cholinesterase and 40.4 µM on Acetylcholinesterase.

As to `Fc1ccccc1/C=C1\CNCC2=C1NC(=S)NC2c1ccccc1F` (stereo not given), the Ratio IC50 in assay [1] worked out at 2; in assay [2], 6.21; in assay [3], 0.16. The IC50 on Cholinesterase worked out at 6.5 µM; against Acetylcholinesterase it was 40.4 µM.

In the case of `Cc1ccccc1/C=C1\CNCC2=C1NC(=S)NC2c1ccccc1C` (stereo not given), the Ratio IC50 in assay [1] was 2; in assay [2], 12.9; in assay [3], 0.08. The results for the concentration for half-maximal inhibition (IC50) against Cholinesterase and against Acetylcholinesterase were 3.07 µM and 39.7 µM, respectively.

Regarding `O=C1NC2=C(CNC/C2=C\c2cccc3ccccc23)C(c2cccc3ccccc23)N1` (stereo not given), the Ratio IC50 in assay [1] came to 2; in assay [2], 2.44; in assay [3] it was 0.41. The IC50 was 5.39 µM against Cholinesterase and 13.2 µM on Acetylcholinesterase.

On to `O=C1NC2=C(CNC/C2=C\c2ccccc2F)C(c2ccccc2F)N1` (stereo not given), for which the results for the Ratio IC50 in assay [1], in assay [2] and in assay [3] were 2, 5.61 and 0.18, respectively. In addition, the IC50 against Cholinesterase came out at 3.31 µM; on Acetylcholinesterase, 18.6 µM.

`COc1ccccc1/C=C1\CNCC2=C1NC(=S)NC2c1ccccc1OC` (stereo not given): the Ratio IC50 in assay [1] was determined as 16; in assay [2], 0.67; in assay [3] it was 1.47. In addition, the figures for the half-maximal inhibitory concentration (IC50) on Cholinesterase and against Acetylcholinesterase were 1.18 µM and 0.8 µM, respectively.

In the case of `S=C1NC2=C(CNC/C2=C\c2ccccc2Cl)C(c2ccccc2Cl)N1` (stereo not given), the results for the Ratio IC50 in assay [1], in assay [2] and in assay [3] were 2, 11.1 and 0.09, respectively. For the same molecule, the concentration for half-maximal inhibition (IC50) was 2.91 µM against Cholinesterase and 32.4 µM on Acetylcholinesterase.

Consider `O=[N+]([O-])c1cccc(/C=C2\CNCC3=C2NC(=S)NC3c2cccc([N+](=O)[O-])c2)c1` (stereo not given), for which the figures for the Ratio IC50 in assay [1], in assay [2] and in assay [3] were 2, 4.25 and 0.24, respectively. In addition, the IC50 is 8.09 µM against Cholinesterase and 34.3 µM against Acetylcholinesterase.

With `Fc1ccc(/C=C2\CNCC3=C2NC(=S)NC3c2ccc(F)cc2)cc1` (stereo not given), the Ratio IC50 was 2 in assay [1], 1.29 in assay [2] and 0.77 in assay [3]. Also, the IC50 against Cholinesterase came to 28.8 µM; at Acetylcholinesterase, 37.2 µM.

As to `S=C1NC2=C(CNC/C2=C\c2cccc3ccccc23)C(c2cccc3ccccc23)N1` (stereo not given), the Ratio IC50 in assay [1] turned out to be 2; in assay [2] it was 0.25; in assay [3], 4.07. The IC50 was 5.58 µM on Cholinesterase and 1.37 µM against Acetylcholinesterase.

As for `S=C1NC2=C(CNC/C2=C\c2ccc(Cl)cc2Cl)C(c2ccc(Cl)cc2Cl)N1` (stereo not given), the Ratio IC50 in assay [1] turned out to be 2; in assay [2], 0.67; in assay [3], 1.5. The figures for the IC50 against Cholinesterase and against Acetylcholinesterase were 49.8 µM and 26.3 µM, respectively.

Consider `Cc1ccc(/C=C2\CNCC3=C2NC(=O)NC3c2ccc(C)cc2)cc1` (stereo not given), for which the Ratio IC50 was found to be 2 in assay [1], 6.56 in assay [2] and 0.15 in assay [3]. For the same molecule, the figures for the IC50 against Cholinesterase and on Acetylcholinesterase were 7.09 µM and 46.5 µM, respectively.

Take `O=C1NC2=C(CNC/C2=C\c2cccc([N+](=O)[O-])c2)C(c2cccc([N+](=O)[O-])c2)N1` (stereo not given): the Ratio IC50 is 2 in assay [1], 2.73 in assay [2] and 0.37 in assay [3]. In addition, the values for the 50% inhibitory concentration (IC50) against Cholinesterase and at Acetylcholinesterase were 10.3 µM and 28.3 µM, respectively.

As for `O=C1NC2=C(CNC/C2=C\c2ccccc2Cl)C(c2ccccc2Cl)N1` (stereo not given), the Ratio IC50 in assay [1] was 2; in assay [2], 9.57; in assay [3], 0.1. The IC50 worked out at 2.51 µM at Cholinesterase and 24.1 µM against Acetylcholinesterase.

Take `S=C1NC2=C(CNC/C2=C\c2ccc(Br)cc2)C(c2ccc(Br)cc2)N1` (stereo not given): the Ratio IC50 in assay [1] came to 12; in assay [2], 7.2; in assay [3], 0.14. In addition, the IC50 against Cholinesterase was determined as 1.65 µM; against Acetylcholinesterase, 11.9 µM.

Consider `O=C1NC2=C(CNC/C2=C\c2ccccc2)C(c2ccccc2)N1` (stereo not given), for which the results for the Ratio IC50 in assay [1], in assay [2] and in assay [3] were 2, 24 and 0.04, respectively. Besides, the half-maximal inhibitory concentration (IC50) on Cholinesterase was 2.86 µM; on Acetylcholinesterase, 68.7 µM.
